Rows were chosen to be rich in hits. Some 3% of all compounds tested hit in one or more screens of this group.
TAAR1 ag: human TAAR1 agonists, primary screen, Fluo-8 calcium fluorescence, CHO RD-HGA16 cells | Trace amine-associated receptor 1 (Homo sapiens), Q96RJ0 | vehicle wells 0%, saturating PEA agonist 100% | activation, % at 3 µM | hit rate 0.99% among 360,000 | AID 624467, 2012;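 active = activation above the mean activation of all test compounds in the run plus 3 SD, cut at about 38% in these data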
Target sequence (Q96RJ0 whole entry, looked up): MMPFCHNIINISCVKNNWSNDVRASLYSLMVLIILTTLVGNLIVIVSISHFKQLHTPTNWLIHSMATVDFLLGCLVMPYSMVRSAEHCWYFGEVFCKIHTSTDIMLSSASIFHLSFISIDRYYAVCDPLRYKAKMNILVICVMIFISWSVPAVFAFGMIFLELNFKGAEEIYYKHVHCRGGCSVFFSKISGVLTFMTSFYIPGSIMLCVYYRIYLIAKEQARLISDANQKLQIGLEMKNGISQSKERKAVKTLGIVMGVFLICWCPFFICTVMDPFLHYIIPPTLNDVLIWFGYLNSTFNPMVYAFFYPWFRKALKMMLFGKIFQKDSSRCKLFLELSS
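Test system: RD-HGA16 (CHO) cells co-expressing Gα16 and hTAAR1; dosing: one-point dosing at 3 µM (nominal); timing: 17-24 h seeding, 75 min 37 °C dye, 30 min RT; signal: kinetic Fluo-8 calcium fluorescence; read-out basis: % activation relative to PEA EC100 response; controls: DMSO and PEA EC100; replicates: n 1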
CHRM4 PAM: human M4 muscarinic receptor positive allosteric modulators, primary screen, CHO-K1 cells, Fluo-8 calcium fluorescence; CHO-K1 hM4/Gqi5, ACh EC20; 0% = ACh EC20, 100% = maximal ACh; activation, % at 3 µM; hit rate 0.4% among 360,000; AID 624126, 2012;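 active = activation above its plate's cutoff, the mean activation of sample wells plus 3 SD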
TAAR1 antagonist: human TAAR1 antagonists, primary screen, Fluo-8 calcium fluorescence, CHO RD-HGA16 cells. hit rate 1.5% among 360,000. AID 624466, 2012. antagonist. Trace amine-associated receptor 1 (Homo sapiens), Q96RJ0. inhibition, % at 3 µM;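 active = inhibition above a per-plate cutoff, the mean inhibition of test compounds on that plate plus 3 SD, cut at about 49% in these data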
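System: CHO RD-HGA16 cells bearing hTAAR1. Reagent: EC80 β-phenethylamine stimulus. Schedule: seeding 17-24 h prior, 75-min 37 °C, 30-min RT dye loading. Signal: Fluo-8 intracellular calcium dye fluorescence, real-time kinetic reads. Read-out: % inhibition from peak post-agonist over basal fluorescence ratio. Benchmarks: vehicle wells and EC80 agonist wells. Replicates: n of 1.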
CHRM4 agonist: human M4 muscarinic receptor agonists, primary screen, CHO-K1 cells, Fluo-8 calcium fluorescence; Muscarinic acetylcholine receptor M4 (Homo sapiens), P08173; activation, % at 3 µM; hit rate 0.14% among 360,000; CHO-K1 hM4/Gqi5; vehicle 0%, full acetylcholine response 100%;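 active = activation above the run mean over all test wells plus 3 SD, cut at about 32% in these data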;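 also: peak over basal fluorescence ratio per well then scaled between controls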
CHRM4 antagonist: human M4 muscarinic receptor antagonists, primary screen, CHO cells, Fluo-8 calcium fluorescence. CHO-hM4 cells, ACh EC80. inhibition, % at 3 µM. hit rate 0.73% among 360,000. AID 624125, 2012;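 active = inhibition above its plate's cutoff, the mean inhibition of sample wells plus 3 SD, cut at about 27% in these data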
TAAR1 ag conf: human TAAR1 agonists, retest of hits, confirmation, Fluo-8 calcium fluorescence, CHO RD-HGA16 cells; shares compounds with TAAR1 ag; hit rate 82% among 2,400; activation, % at 3 µM; scaled: DMSO 0%, maximal phenethylamine 100%; AID 651783, 2012;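 active = activation above a cutoff set at the run's mean compound activation plus 3 SD, cut at about 39% in these data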
Ga16 nonsel ag: nonselective calcium mobilization agonists, CHO-Ga16 cells, counter-screen for hTAAR1 agonist project, cell-based, fluorescence, CHO-Ga16 parental line. AID 651787, 2012. Fluo-8 calcium fluorescence; normalized to maximal ATP response, DMSO zero. shares compounds with TAAR1 ag. hit rate 50% among 2,400. activation, % at 3 µM;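 active = activation above the run cutoff, the mean activation over all tested wells plus 3 SD, cut at about 12% in these data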
TAAR1 desensitize: TAAR1 desensitization by agonist hits, confirmation, counter-screen for TAAR1 agonist project, cell-based, fluorescence, tachyphylaxis; inhibition, % at 3 µM; shares compounds with TAAR1 ag; CHO RD-HGA16 hTAAR1, Fluo-8 calcium, beta-PEA response inhibition; hit rate 46% among 2,400;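 active = inhibition above the run cutoff, the mean inhibition of all test compounds plus 3 SD, cut at about 49% in these data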;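 also: beta-PEA stimulus applied at its EC80; loss of beta-PEA calcium signal after compound pretreatment read as receptor desensitization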
Ga16 antag count: inhibition of ATP-evoked calcium response in CHO-Ga16 cells, counter-screen for TAAR1 agonist project, cell-based, fluorescence | AID 651952, 2012 | inhibition, % at 3 µM | CHO-Ga16 ATP-induced calcium, Fluo-8 fluorescence | shares compounds with TAAR1 ag | hit rate 39% among 2,400;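 active = inhibition above the plate's mean compound inhibition plus 3 SD, computed per plate, cut at about 22% in these data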
Numbers stand for hits; – = inactive; · = no result given; + = active, no number.

SMILES	TAAR1 ag	CHRM4 PAM	TAAR1 antagonist	CHRM4 agonist	CHRM4 antagonist	TAAR1 ag conf	Ga16 nonsel ag	TAAR1 desensitize	Ga16 antag count
Cc1cc(NC(=O)C2CC(=O)OC2c2ccccc2)no1 (stereo unspecified)	–	–	–	–	–	·	·	·	·
COc1ccc(CN2CCC3CC2c2cc(-c4cccc(C)c4)ccc23)cc1 (stereo unspecified)	–	–	–	–	–	·	·	·	·
COC(=O)C(/C=N/OCc1ccc([N+](=O)[O-])cc1)NC(=O)c1cccc(Cl)c1 (stereo unspecified)	94.8	–	87.6	–	–	94.2	51.1	78.0	41.2
CCCCNc1ccc2c3c(cccc13)C(=O)N(CCCC)C2=O	497.9	–	107.9	267.2	80.7	182.4	287.7	90.4	94.7
O=C(O)c1ccccc1C(=O)NC1Cc2ccccc2C1	85	–	77	–	–	98	16	91	–
O=C(NNC(=S)NC(=O)c1ccccc1Cl)c1cccc([N+](=O)[O-])c1	92	–	–	–	–	57	43	–	22
O=C1NC2(CCCCC2)C(=O)N1Cc1cccc(C(F)(F)F)c1	71	–	–	–	–	–	–	–	–
O=C1NC(CCc2ccccc2)C(=O)N1CCOc1cccc(Br)c1 (stereo unspecified)	59	–	–	–	–	–	–	–	–
COC(=O)[C@]12C[C@H](CC(=O)N3CCN(C(=O)c4ccco4)CC3)C(=O)N(Cc3ccccc3)C1=C[C@H](C(C)(C)C)O[C@@H]2C	–	·	–	·	·	·	·	·	·
OC[C@@H]1CN(C2CCCC2)C[C@H](n2cnc3c(NC4CC4)ncnc32)O1	–	–	–	–	–	·	·	·	·
COc1cc(C=NNC(=O)Cn2nc(C)cc2C)ccc1OC(=O)C1CC1	+	–	–	–	–	–	–	–	–
Cc1ccc(O)c(NC(=S)NC(=O)Cc2ccc(Cl)cc2)c1	155	–	106	140	100	140	117	106	102
COc1ccccc1-c1cc2nc(NCCc3ccncc3)ccn2n1	–	–	–	–	–	·	·	·	·
CCOC(=O)CNC(=O)CSc1nc(Cc2cccs2)nc2ccccc12	–	–	–	–	–	·	·	·	·
COc1ccc(C(=O)CC(=O)C(=O)Nc2ccccc2C(F)(F)F)cc1	94	–	73	–	–	132	120	87	77
COc1ccc(OC)c(COC(=O)c2cccc(S(=O)(=O)N3CCCCC3)c2)c1	–	–	–	–	–	·	·	·	·
O=C(c1ccccc1)c1coc2c1C(=O)c1ccccc1C2=O	–	–	–	–	–	·	·	·	·
COc1cccc(OC)c1C(=O)NCCc1ccccc1	81	–	–	–	–	80	–	63	–
CC(=O)c1c(C)[nH]c(C(=O)NCCc2cccc(C)c2)c1C	52	–	–	–	–	–	–	–	–
COc1ccc(C(=O)NNC(=S)NC(=O)c2cccs2)cc1	103	–	–	–	–	67	40	–	26
CC(=NCCc1ccccc1)C1=C(O)CCC1=O	105.3	–	74.4	–	–	98.3	–	73.4	–
O=C(CNC(=O)c1ccccc1Br)N/N=C/c1ccccc1O	47	–	–	–	–	67	–	–	–
O=C(Oc1ccc(Br)cc1C(=S)N1CCCC1)c1ccccc1F	94	–	57	–	–	–	–	–	–
CC(C)(c1ccccc1)c1ccc(OCCCNCCO)cc1	53	–	–	–	–	85	41	–	–
COc1ccccc1C(=O)NNC(=S)NC(=O)c1sc2ccccc2c1Cl	145	–	80	–	–	140	118	106	94
SMILES	TAAR1 ag	CHRM4 PAM	TAAR1 antagonist	CHRM4 agonist	CHRM4 antagonist	TAAR1 ag conf	Ga16 nonsel ag	TAAR1 desensitize	Ga16 antag count
CC(=O)Nc1cc(-c2ccc(N)cc2)cn2c(-c3cccc(C(F)(F)F)c3)cnc12	–	–	–	–	–	·	·	·	·
O=C(NCc1ccc(OC(F)(F)F)cc1)c1cccc2c1C(=O)c1ccc(N3CCCC3)cc1S2(=O)=O	–	–	–	–	–	·	·	·	·
c1ccc(CNc2nc(-c3ccccc3)nc3ccccc23)cc1	–	–	–	–	–	·	·	·	·
CC(Oc1ccc(Br)cc1)C(=O)Nc1ccc(S(=O)(=O)N(C)C2CCN(C)CC2)cc1 (stereo unspecified)	140	–	99	96	31	140	100	102	82
Cc1ccc(C2NC(=S)NC3=C2C(=O)CCC3)cc1 (stereo unspecified)	–	–	–	–	–	·	·	·	·
Cc1ccc(SCn2nnc3ccccc3c2=O)c(C)c1	–	–	–	–	–	·	·	·	·
CCc1c(C(=O)NCCc2cccc(C)c2)[nH]c(C)c1C(C)=O	68	–	–	–	–	53	–	–	24
O=C(Nc1ccccc1)c1ccc(COc2ccccc2)cc1	–	–	–	–	–	·	·	·	·
CSc1ccc(S(=O)(=O)Nc2ccc(S(=O)(=O)Nc3ccc(C)cc3)cc2)cc1	–	–	–	–	–	·	·	·	·
COc1ccc(CCCC(=O)NCCc2ccccc2)cc1	–	–	–	–	–	·	·	·	·
COc1ccc(C2=CN(Cc3ccccc3)C(c3ccccc3)CC2=O)cc1 (stereo unspecified)	–	–	–	–	–	·	·	·	·
CSc1nc(-c2ccc(Cl)cc2)nn1S(=O)(=O)c1ccccc1	·	–	·	–	–	·	–	·	–
O=C(NNC(=S)NC(=O)c1ccc(Br)cc1)c1cccc([N+](=O)[O-])c1	135	–	–	–	–	105	88	–	–
CCCCc1nnc2c(N(C)S(=O)(=O)c3ccc(C)cc3)nc3ccccc3n12	57.4	–	–	–	–	–	–	–	–
O=S(=O)(c1cccc(COc2ccc(Cl)cc2Cl)c1)N1CCOCC1	–	–	–	–	–	·	·	·	·
Cc1ccc(-n2cc(CNCCc3cscn3)c(-c3ccc(F)cc3)n2)cc1	46	–	–	–	–	57	–	–	–

Screens deposited in PubChem BioAssay by The Scripps Research Institute Molecular Screening Center.
